Data reported in ChEMBL document CHEMBL1147384, “Cytotoxic diterpenoids from the brown alga Dilophus ligulatus” (1993).
In brackets after ≈: the same amount, converted by molar mass.

Key:
Assay type in all cases: functional
Conditions in all cases: read-out: ED50 (the source's name)
KB = assay: Cytotoxicity against human KB cells
How it was run: (§1)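 Run under the lab's standard cytotoxicity protocols with mercaptopurine as the positive standard. Activity is given as ED50 in μg/ml. Cells were human nasopharynx carcinoma KB, human lung carcinoma NSCLC-N6, murine leukemia P-388, and P-388/DOX, a P-388 line expressing the multidrug-resistance (mdr) gene.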

P388 [1] = assay: Cytotoxicity against mouse P388 cells; how it was run: as §1
P388 [2] = assay: Cytotoxicity against mouse doxorubicin-resistant P388 cells; how it was run: as §1
[3] = Cytotoxicity against human NSCLC-N6 cells; how it was run: as §1

Structure (SMILES) | EC50 (KB) [µg/mL] | EC50 (P388 [1]) [µg/mL] | EC50 (P388 [2]) [µg/mL] | EC50 [3] [µg/mL]
CC(=O)OC[C@H]1/C(C=O)=C\C/C=C(\C)C[C@H](O)[C@@H]1[C@@H](C)CCC=C(C)C [HYDROXYACETYLDICTYOLAL] | 2.1 (≈ 5.79 µM) | 3.9 (≈ 10.8 µM) | 9.3 (≈ 25.7 µM) | 10 (≈ 27.6 µM)
CC(=O)O/C=C1/CC/C=C(\C)C[C@@H]2OC(=O)[C@H]1[C@H]2[C@@H](C)CCC=C(C)C [DILOPHOLIDE] | 1.5 (≈ 4.16 µM) | 0.5 (≈ 1.39 µM) | 12 (≈ 33.3 µM) | 3.3 (≈ 9.15 µM)
CC(=O)O[C@@H]1C(=O)C2C1CC/C=C(\C)CC[C@@H]2[C@H](C)CCC=C(C)C (some centres undefined) [ACETYLCORIACENONE] | > 10 | 4.4 (≈ 12.7 µM) | > 10 | 5.4 (≈ 15.6 µM)
Sc1ncnc2nc[nH]c12 [MERCAPTOPURINE ANHYDROUS] | 0.54 (≈ 3.55 µM) | 0.7 (≈ 4.6 µM) | 0.25 (≈ 1.64 µM) | 0.76 (≈ 4.99 µM)
CC(=O)O[C@H]1C(=O)C2C1CC/C=C(\C)CC[C@@H]2[C@H](C)CCC=C(C)C (some centres undefined) [ISOACETYLCORIACENONE] | > 10 | 6 (≈ 17.3 µM) | > 10 | 6.82 (≈ 19.7 µM)
CC(=O)O[C@H]1C[C@H](C)[C@H]2C[C@H]2C2=C(COC2=O)[C@H]1[C@H](C)CCC=C(C)C [ACETOXYCRENULIDE] | > 10 | > 10 | > 10 | > 10
